This is an account of results in ChEMBL document CHEMBL3627671, “Novel derivatives of nitro-substituted salicylic acids: Synthesis, antimicrobial activity and cytotoxicity” (Bioorg Med Chem, 2015).

Assay [1] concerns Mycobacterium tuberculosis. The experiment in a line: Antimycobacterial activity against Mycobacterium tuberculosis H37Rv 331/88 after 14 days. Format: functional. To be noted: H37Rv 331/88, 336 h.
In assay [2] the test system is Mycobacterium tuberculosis. The experiment in a line: Antimycobacterial activity against Mycobacterium tuberculosis H37Rv 331/88 after 21 days. Conditions: H37Rv 331/88, 504 h. The assay is classed as functional.
The subject of assay [3] is Mycobacterium avium. The experiment in a line: Antimycobacterial activity against Mycobacterium avium 330/80 after 14 days. Format: functional. To be noted: 330/80, 336 h.
Assay [4] relates to Mycobacterium avium. Nature of the assay: Antimycobacterial activity against Mycobacterium avium 330/80 after 21 days. To be noted: 330/80, 504 h. The assay is classed as functional.
Assay [5] concerns Mycobacterium kansasii. The experiment in a line: Antimycobacterial activity against Mycobacterium kansasii 235/80 after 7 days. The assay is classed as functional. Conditions: 235/80, 168 h. In outline: (§1)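 Šula's semisynthetic medium micromethod at 37 °C, read after 7, 14 and 21 days. The 1.0 McFarland suspension was diluted 10^-4. MIC determined. 6509/96 is a clinical isolate.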

Assay [6] deals with Mycobacterium kansasii. Nature of the assay: Antimycobacterial activity against Mycobacterium kansasii 235/80 after 14 days. Conditions: 235/80, 336 h. Format: functional. In outline:
as §1

In assay [7] the test system is Mycobacterium kansasii. The experiment in a line: Antimycobacterial activity against Mycobacterium kansasii 235/80 after 21 days. Format: functional. To be noted: 235/80, 504 h. In outline:
as §1

For assay [8], the system named is Mycobacterium kansasii. Nature of the assay: Antimycobacterial activity against Mycobacterium kansasii 6509/96 after 7 days. Format: functional. Conditions: 6509/96, 168 h. The gist of the method: as §1
The subject of assay [9] is Mycobacterium kansasii. Nature of the assay: Antimycobacterial activity against Mycobacterium kansasii 6509/96 after 14 days. Conditions: 6509/96, 336 h. The assay is classed as functional. The gist of the method:
as §1

The test system of assay [10] is Mycobacterium kansasii. Nature of the assay: Antimycobacterial activity against Mycobacterium kansasii 6509/96 after 21 days. The assay is classed as functional. Conditions: 6509/96, 504 h. The gist of the method: as §1
A further assay concerns HepG2. The experiment in a line: Cytotoxicity against human HepG2 cells after 24 hrs […]. Format: cell-based. Conditions: HepG2, 24 h.
Assay [11] is described as follows: Selectivity index, ratio of CI50 for human HepG2 cells to MIC100 for Mycobacterium tuberculosis H37Rv 331/88.

Converted amounts (≈) assume the structure as drawn.

Take `O=C(Nc1ccc(Cl)c(Cl)c1)c1cccc([N+](=O)[O-])c1O`: the MIC in assay [1] is 16 µM (≈ 5.23 µg/mL); in assay [2], 32 µM (≈ 10.5 µg/mL); against Mycobacterium avium [3], 250 µM (≈ 81.8 µg/mL); against Mycobacterium avium [4], 250 µM (≈ 81.8 µg/mL); against Mycobacterium kansasii [5], 32 µM (≈ 10.5 µg/mL); in the assay with Mycobacterium kansasii [6], 62.5 µM (≈ 20.4 µg/mL). Further, the minimal inhibitory concentration (MIC) in the assay on Mycobacterium kansasii [7], against Mycobacterium kansasii [8], against Mycobacterium kansasii [9] and in the assay with Mycobacterium kansasii [10] was 62.5 µM (≈ 20.4 µg/mL) in each case. It took 5.9 µM to reach half-maximal inhibition with HepG2 (IC50). The “Selectivity Index” value in assay [11] is given as 0.184.
As to `O=C(Nc1cc(C(F)(F)F)cc(C(F)(F)F)c1)c1cccc([N+](=O)[O-])c1O`, the minimal inhibitory concentration (MIC) came out at 8 µM (≈ 3.15 µg/mL) in assay [1]; 8 µM (≈ 3.15 µg/mL) in assay [2]; 125 µM (≈ 49.3 µg/mL) in the assay with Mycobacterium avium [3]; 125 µM (≈ 49.3 µg/mL) against Mycobacterium avium [4]; 16 µM (≈ 6.31 µg/mL) against Mycobacterium kansasii [5]; 32 µM (≈ 12.6 µg/mL) against Mycobacterium kansasii [6]. In addition, the minimal inhibitory concentration (MIC) against Mycobacterium kansasii [7], with Mycobacterium kansasii [8], in the assay with Mycobacterium kansasii [9] and against Mycobacterium kansasii [10] was 32 µM (≈ 12.6 µg/mL) throughout. Besides, the IC50 in the assay with HepG2 turned out to be 7.4 µM. Moreover, the “Selectivity Index” value in [11] is on record as 0.925.
`O=C(Nc1cccc(C(F)(F)F)c1)c1cccc([N+](=O)[O-])c1O`: the minimum inhibitory concentration (MIC) in assay [1] was 32 µM (≈ 10.4 µg/mL); in assay [2], 32 µM (≈ 10.4 µg/mL); against Mycobacterium avium [3] it was 500 µM (≈ 163 µg/mL); against Mycobacterium avium [4], 500 µM (≈ 163 µg/mL); with Mycobacterium kansasii [5] it was 32 µM (≈ 10.4 µg/mL); with Mycobacterium kansasii [6], 62.5 µM (≈ 20.4 µg/mL). The minimal inhibitory concentration (MIC) against Mycobacterium kansasii [7] was 62.5 µM (≈ 20.4 µg/mL); with Mycobacterium kansasii [8], 125 µM (≈ 40.8 µg/mL); with Mycobacterium kansasii [9], 250 µM (≈ 81.6 µg/mL); against Mycobacterium kansasii [10] it was 250 µM (≈ 81.6 µg/mL). Moreover, 8.9 µM corresponded to half-maximal inhibition in the assay with HepG2 (IC50). Further, the “Selectivity Index” value in [11] stood at 0.278.
